From ChEMBL document CHEMBL4513216, “Probing the Open Global Health Chemical Diversity Library for Multistage-Active Starting Points for Next-Generation Antimalarials” (ACS Infect Dis, 2020)

Assay: Toxicity liver stage against HepG2, at 10uM
Format: cell-based
Parameters: test concentration 10 uM, cell line HepG2-A16-CD81EGFP
Conditions: human, HepG2-A16-CD81EGFP cells; read-out: INHIBITION
Method in brief: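 Uninfected HepG2-A16-CD81EGFP cells, 3 × 10^3 per well, 1536-well, plated on prespotted compound at 10 μM final, parasite-free screening media added to match infected plates; puromycin 10 μM positive, DMSO 0.5% negative; run in parallel with 48 h PbLuc assay at 37 °C, 5% CO2; viability by CellTiter-Glo luminescence, normalized to controls.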

SMILES	cytotoxicity at 10 µM
CCc1nc(-c2ccc(NC(=O)N3CCOCC3)cc2)no1	5.48%
O=C(Nc1ccc(Br)cc1F)c1cc(CN2CCOCC2)on1	6.39%
COCCn1c(-c2cccc(OC)c2)cnc1NC(=O)NCCC(C)C	12.9%
COc1cccc(-c2cc(C(=O)Nc3nc[nH]n3)[nH]n2)c1	-5.51%
O=C(Nc1ncnc2c1CCC2)c1cccc(F)c1	-172%
CC(=O)OC1CN(c2nc3c(C)cccc3s2)C1	-5.14%
Cn1cccc1C(=O)N1CCC2(CC1)CN(S(C)(=O)=O)c1ccccc12	4.73%
COCCC(=O)N1CCC2(CN(Cc3ccc(OC)c(F)c3)C2)C1	-10.4%
CCn1nccc1CNc1nc(N)nc2c1nc(C)n2C	-8.13%
Cc1nc(NCCc2ccccc2)cc(C(=O)N2CCCCC2)n1	-6.27%
Oc1cc(-c2ccccn2)nc(C2CCN(Cc3ccncc3)CC2)n1	-7.56%
NC(=O)CN1CCOCC(Cc2cccc(F)c2)C1 (configuration not stated)	-12.2%
Cn1cc(CNC(=O)Nc2ccc(S(=O)(=O)C(F)F)cc2)cn1	-5.09%
CC(NS(C)(=O)=O)C(=O)Nc1ccc2oc(C3CC3)nc2c1 (configuration not stated)	2.78%
CC(C)C(C#N)N1CCN(C(=O)c2cc(-c3ccccn3)no2)CC1 (configuration not stated)	-1.54%
CC1CCC(O)(CSc2nnnn2C2CC2)CC1 (configuration not stated)	-1.97%
COc1ccc(CNC(=O)N2CCc3sccc3C2)cc1O	7.57%
COC(=O)c1cccc(S(=O)(=O)Nc2ccc(Cl)c(C(N)=O)c2)c1	7.31%
CC(c1nc(C2CC2)no1)N1CCN(CCc2ccncc2)CC1 (configuration not stated)	-5.65%
COc1cccc(CCC(=O)Nc2ccn(C)n2)c1OC	-2.14%
CC(C(=O)Nc1ccc(C#N)cc1)N1CCc2ccccc21 (configuration not stated)	-1.5%

SMILES	cytotoxicity at 10 µM
COc1cc(CNC(=O)Nc2nnc(C(C)C)s2)ccc1O	-2.22%
Cc1cc(S(=O)(=O)N2CC[C@@H](O)C2)c(Cl)cc1F	-8.59%
CN(C)C(=O)CS(=O)(=O)Cc1ccn(-c2cccc(F)c2)n1	3.03%
CCNC(=O)NCc1ccccc1NS(=O)(=O)c1ccccc1	8.27%
CN(Cc1ccncc1)Cc1nccn1Cc1ccccc1	12.5%
COCCCN1CCC(NC2CSCCc3ccccc32)CC1 (configuration not stated)	-3.32%
CCN(CC(F)(F)F)C(=O)C1CCCN(Cc2ccccn2)C1 (configuration not stated)	-2.3%
O=C(CCNS(=O)(=O)c1cccnc1)N1CCOC(c2ccccc2)C1 (configuration not stated)	5.11%
CC1(C)CCC(CC(=O)O)c2ccccc21 (configuration not stated)	2.93%
Cn1ccnc1-c1noc(NCc2ccccc2)n1	-3.49%
CCNC(=O)N1CCC(NC(=O)NCCc2cc3ccccc3o2)C1 (configuration not stated)	-51.8%
CN(CC(O)C1CC1)C(=O)c1ccc(-c2nc(C3CC3)n[nH]2)cc1 (configuration not stated)	-5.09%
Cc1cccc(OCCNC(=O)C(C)S(=O)(=O)c2ccccn2)c1 (configuration not stated)	5.76%
Cc1cc(CS(=O)(=O)N(C)C(C)c2ccc(Cl)cc2)on1 (configuration not stated)	9.72%
COC(=O)NCCC(=O)NC(c1ccc(Cl)cc1)C(F)(F)F (configuration not stated)	7.51%
Cc1cnn(CCCOc2ccc3c(c2)OCO3)c1	8.4%
c1csc(-c2noc(CC3CCCO3)n2)c1 (configuration not stated)	-3.37%
CC(C(=O)NC(N)=O)N1CCN(c2ccc(C#N)cc2F)CC1 (configuration not stated)	-4.4%
CCCS(=O)(=O)CC(=O)Nc1cc(CC(C)(C)C)n[nH]1	2.43%
COc1cccc(CN(C)C(=O)CSc2ccc3c(c2)OCCO3)c1	-7.97%
CC[C@H](C)Nc1nccc(-c2cnc3sccn3c2=O)n1	-8.72%

SMILES	cytotoxicity at 10 µM
Cc1noc(C)c1S(=O)(=O)N1C[C@@H](C(=O)O)[C@H](c2ccccn2)C1	-6.71%
Cc1ccc2c(c1)CN(CC(=O)NCCc1ccc(F)cc1)CC(C)O2 (configuration not stated)	1.54%
Cc1ccc(C(=O)N2CCC3(CCC(=O)N(CCCO)C3)CC2)c(O)c1	7.4%
COCCCN1CC2(CCN(C(=O)Cc3csc(C)n3)CC2)CC1=O	5.06%
COCCN(Cc1ccsc1)C(=O)c1c(C)cc(C)[nH]c1=O	-2.42%
O=C(c1scc2c1OCCO2)N1CCN(Cc2cccc(F)c2)CC1	0.993%
CN(C)C(=O)N1CCCn2nc(CNC(=O)CCc3ccsc3)cc2C1	-1.77%
CC[C@@]1(O)CCN(C(=O)c2ccc(-c3ccco3)cc2)C[C@H]1O	3.75%
CN(C)[C@H]1CCCCN(Cc2ccccc2Cn2cccn2)C1	-130%
COc1cc(N(C)Cc2cc(C(C)(C)C)n[nH]2)ncn1	-11.1%
C[C@@H]1CN(Cc2cc(C(F)(F)F)ccc2F)CC[C@@]1(O)C1CC1	6%
COc1ccc(Cl)cc1S(=O)(=O)N(C)CC(=O)Nc1ccon1	-3.75%
Cc1nc2c(c(N3CCN(Cc4ccco4)CC3)n1)CCNCC2	-4.27%
CCSCC(C)NCc1nc(-c2cccnc2)no1 (configuration not stated)	-7.66%
CC(=O)N[C@H]1CN(CC(=O)NCc2ccccc2C)C[C@@H]1C(C)C	1.69%
CCCc1nnc(NC(=O)NC(C)Cn2cccn2)s1 (configuration not stated)	-4.05%
COC(=O)c1ccc(N2CCN(CC(=O)NC(N)=O)C(C)C2)cc1 (configuration not stated)	-4.54%
O=C(O)c1cc(NS(=O)(=O)c2ccc(Br)s2)c(F)cc1F	-7.1%
Cc1ccc(CNC(=O)CN2CCOC(Cn3cccn3)C2)s1 (configuration not stated)	-24.1%
CN(C)c1cc(C(=O)N2CCN(c3nccs3)CC2)ccn1	-10.8%
O=C(NCc1ccoc1)Nc1cc(C(F)(F)F)c[nH]c1=O	-0.779%

SMILES	cytotoxicity at 10 µM
Cc1ccc(OCc2nc(CNCC3CN(C)CCO3)cs2)cc1 (configuration not stated)	-23.5%
O=C(CCN1CCc2c(ncn2C2CC2)C1)NC1CCCC1	-10.1%
CC(C)c1nc(C2CCCN(C(=O)c3ccc4nncn4c3)C2)no1 (configuration not stated)	-4.38%
COCc1nc(C(=O)N2CCCC2Cn2cc(C)cn2)cs1 (configuration not stated)	-1.36%
Cc1ccc(C(CNC(=O)Nc2cn[nH]c2)N2CCOCC2)o1 (configuration not stated)	-24.8%
CCc1noc(C)c1C(=O)N1CCCN(Cc2cscn2)CC1	-0.448%
Cc1ccc2cccc(C(=O)N3CCN(c4cccnn4)CC3)c2n1	1.91%
Cc1nn2cccnc2c1C(=O)N1CCCC(Nc2ccccc2)C1 (configuration not stated)	5.82%
CNc1nc(C2CCCN2)nc2c1CCN(S(=O)(=O)C1CCCCC1)C2 (configuration not stated)	9.17%
Cc1cccc(CO[C@@H]2CC[C@H]3[C@H]2OCCN3Cc2nccs2)n1	5.2%
CN(C)CCN1CCCC12CCN(C(=O)c1ccoc1)CC2	-1.83%
O=C(CC1CC1)N1CCN(Cc2ccncc2)c2ncccc2C1	10%
CCOCC1CN(C(=O)Cc2ccccn2)Cc2cnn(C)c21 (configuration not stated)	6.9%
Cc1ccc(CN2C[C@@H]3CCN(Cc4ccncc4)C(=O)[C@H]3C2)s1	4.53%
CN1Cc2[nH]nc(COCC3CC3)c2C1	18%
Cc1ncsc1CN1CC[C@H]2OCC[C@@]2(C(=O)NC2CC2)C1	2.75%
c1c(CN2CCCCC2)nc2n1CCNC2	3.91%
Cc1ccc(NC(=O)Nc2c(O)c3ccccc3oc2=O)cc1C	5.89%
CC(C)NC(=O)[C@H]1C[C@H]2CN(C(=O)NCc3ccccc3)C[C@@H]1O2	5.5%
